Results from different studies.
Compare with care: the assays were run in different laboratories.
Read-out: cell growth or viability

| SMILES | cell line | assay | conditions | measurement | result |
| --- | --- | --- | --- | --- | --- |
| CC(C)(C)[C@H](N)C(=O)Nc1ccccc1/N=c1\cc(-c2ccc3c(c2)OCCO3)oc2cc(F)ccc12 | MDA-MB-468 | CCK-8 | 1 µM | inhibition | -0.62% |
| O=C(NCCc1ccccn1)c1ccc(-c2nc3ccc4[nH]ncc4c3c3c2CCCC3)cc1 | MV4-11 | resazurin | 72 h | GI50 | 1000 nM |
| C[C@H](Nc1ccc2c(c1)OCCn1cc(N3C(=O)OC[C@H]3C(F)F)nc1-2)C(N)=O | MDA-MB-361 | ATP luminescence | 5 days | EC50 | 7.5 nM |
| NCCC(=O)Nc1cccc(/N=c2\cc(-c3ccc4c(c3)OCO4)oc3ccccc23)c1 | MDA-MB-468 | CCK-8 | 1 µM | inhibition | 3.6% |
| OCc1ccc(-c2nn(Cc3ccccc3F)c3ccccc23)o1 | RBE | ATP luminescence | 46 µM, 72 h | inhibition | 68% |
| Nc1nc2ccc(-c3c/c(=N\c4ccccc4NC(=O)CCN4CCOCC4)c4ccccc4o3)cc2o1 | MDA-MB-468 | CCK-8 | 1 µM | inhibition | 0.34% |
| CN(C)CCNC(=O)c1ccc(-c2nc3ccc4[nH]ncc4c3c3c2CCCC3)cc1 | MV4-11 | resazurin | 72 h | GI50 | 25 nM |
| COc1ccc2/c(=N/c3ccccc3NC(=O)[C@@H](N)C(C)(C)C)cc(-c3ccc4c(c3)OCCO4)oc2c1 | MDA-MB-468 | CCK-8 | 1 µM | inhibition | 10.8% |
| CN(C)CCN(C)C(=O)c1ccc(-c2nc3ccc4[nH]ncc4c3c3c2CCCCC3)cc1 | MV4-11 | resazurin | 72 h | GI50 | 383 nM |
| CS(=O)(=O)NCCC(=O)Nc1ccccc1/N=c1\cc(-c2ccc3nc(N)oc3c2)oc2ccccc12 | MDA-MB-468 | CCK-8 | 1 µM | inhibition | 3.19% |
| NCc1ccc(-c2nn(Cc3ccccn3)c3cccnc23)o1 | RBE | ATP luminescence | 46 µM, 72 h | inhibition | 74% |
| O=C(Nc1cccc(Br)c1)c1cccc(S(=O)(=O)N2CCCCCC2)c1 | HBL1 | ATP luminescence | 1 µM, 5 days | viability | 101% |
| CN(C)CCNC(=O)c1ccc(-c2nc3ccc4[nH]ncc4c3c3c2CCCCC3)cn1 | MV4-11 | resazurin | 72 h | GI50 | 146 nM |
| COc1cccc(Cn2nc(-c3ccc(CN)o3)c3ccccc32)c1 | RBE | ATP luminescence | 46 µM, 72 h | inhibition | 78% |
| CN(C)CCN(C)C(=O)c1ccc(-c2nc3ccc4[nH]ncc4c3c3c2CC(F)(F)CC3)cc1 | MV4-11 | resazurin | 72 h | GI50 | 748 nM |
| CCN(Cc1c(F)cccc1OC)c1ccc(CO)c(Cl)c1 | RBE | ATP luminescence | 46 µM, 72 h | inhibition | 65% |
| CN(C)CCN(C)C(=O)c1ccc(-c2nc3ccc4[nH]ncc4c3c3c2CCCCC3)cn1 | MV4-11 | resazurin | 72 h | GI50 | 581 nM |
| COc1ccc2/c(=N/c3ccccc3NC(=O)N3CCOCC3)cc(-c3ccc4c(c3)OCCO4)oc2c1 | MDA-MB-468 | CCK-8 | 1 µM | inhibition | 18.7% |
| O=C(CCCCCCC(=O)Nc1ccccc1)NO | HBL1 | ATP luminescence | 0.1 µM, 5 days | viability | 132% |
| OCc1ccc(-c2nn(Cc3ccccc3)c3ccccc23)o1 | RBE | ATP luminescence | 46 µM, 72 h | inhibition | 75% |
| O=C(NCCCN1CCCCC1)c1ccc(-c2nc3ccc4[nH]ncc4c3c3c2CCCC3)cc1 | MV4-11 | resazurin | 72 h | GI50 | 2400 nM |
| O=C(NO)c1ccc(CC(=O)N(CCO)c2ccccc2)cc1 | HBL1 | ATP luminescence | 0.5 µM, 5 days | viability | 117% |
| OCc1ccc(-c2nn(Cc3ccccn3)c3cccnc23)o1 | RBE | ATP luminescence | 46 µM, 72 h | inhibition | 76% |
| Cc1n[nH]c2ccc3nc(-c4ccc(C(=O)NCCN5CCCC5)cc4)c4c(c3c12)CCCC4 | MV4-11 | resazurin | 72 h | GI50 | 428 nM |
| OCc1ccc(-c2ccn(Cc3ccccc3)n2)o1 | RBE | ATP luminescence | 46 µM, 72 h | inhibition | 47% |
| O=C(Nc1ccccc1/N=c1\cc(-c2ccc3c(c2)OCO3)oc2ccccc12)N1CCNCC1 | MDA-MB-468 | CCK-8 | 1 µM | inhibition | -5.89% |
| O=C(OCc1ccccc1)n1nc(-c2ccc(CO)o2)c2ccccc21 | RBE | ATP luminescence | 46 µM, 72 h | inhibition | 55% |
| COCCC(=O)Nc1ccccc1/N=c1\cc(-c2ccc3nc(N)oc3c2)oc2ccccc12 | MDA-MB-468 | CCK-8 | 1 µM | inhibition | 0.9% |
